Calls of active or inactive are those of the source. The calls are words filed in the database; no cut-off is given here.
Experiments:
Rattus norvegicus [1] = assay: Effect of in vivo DOPA accumulation in reserpine-pretreated rats at limbic region, at 5 mg/kg dosage administered subcutaneously; assay type: functional, Limbic system; conditions: route subcutaneous
Rattus norvegicus [2] = assay: Effect of in vivo DOPA accumulation in reserpine-pretreated rats at striatum region, at 5 mg/kg dosage administered subcutaneously; assay type: functional; conditions: sc, route subcutaneous
Rattus norvegicus [3] = assay: Evaluated for in vivo locomotor activity in nonpretreated rats, measured as accumulated counts/30 min at a dose of 52 umol/kg administered sc; assay type: functional
How it was run: (§1)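 Nonpretreated rats injected sc with test drug 5 min before session; motility by photocell recording, counts accumulated over 30 min. Expressed as percent of saline controls, means ± SEM, n = 3-5; Student's t test vs saline controls.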

Rattus norvegicus [4] = assay: In vivo locomotor activity (accumulated counts/30 min) in reserpine-pretreated rats, after subcutaneous administration of 52 uM/Kg; assay type: functional
How it was run: (§2)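 Rats pretreated with reserpine 5 mg/kg sc 18 h earlier, then test drug sc immediately before session; photocell motility counts accumulated over 30 min, with gross behaviour observed through mirror. Mean ± SEM, n = 3-4; Student's t test vs saline controls; haloperidol pretreatment 0.5 mg/kg ip 30 min before used to test antagonism.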

Rattus norvegicus [5] = assay: Effect of in vivo DOPA accumulation in nonpretreated rats at limbic region, at 5 mg/kg dosage administered subcutaneously; I = Inactive; assay type: functional, organism-based; design: dose 5 mg/kg; conditions: Limbic system
How it was run: (§3)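 Nonpretreated rats given test drug sc 65 min and NSD 1015 (100 mg/kg ip) 30 min before death; saline controls. Limbic and striatal DOPA by HPLC with electrochemical detection.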

Rattus norvegicus [6] = assay: Effect on in vivo DOPA accumulation in nonpretreated rats at striatum region at 5 mg/kg dosage administered subcutaneously; I = Inactive; assay type: functional, organism-based; design: dose 5 mg/kg; how it was run: as §3
Rattus norvegicus [7] = assay: In vivo locomotor activity (accumulated counts/30 min) in nonpretreated rats after subcutaneous administration of 3.2 uM/Kg; assay type: functional; how it was run: as §1
Rattus norvegicus [8] = assay: In vivo locomotor activity (accumulated counts/30 min) in reserpine-pretreated rats, after subcutaneous administration of 3.2 uM/Kg; assay type: functional; how it was run: as §2
Rattus norvegicus [9] = assay: In vivo locomotor activity (accumulated counts/30 min) in nonpretreated rats after subcutaneous administration of 0.32 uM/Kg; assay type: functional; how it was run: as §1
Rattus norvegicus [10] = assay: Effect of in vivo DOPA accumulation in reserpine-pretreated rats at striatum region, at 5 mg/kg dosage administered sc; assay type: functional; conditions: route subcutaneous
Rattus norvegicus [11] = assay: Effect of in vivo DOPA accumulation in reserpine-pretreated rats at limbic region, at 5 mg/kg dosage administered subcutaneously; I = Inactive; assay type: functional, organism-based; design: dose 5 mg/kg; conditions: Limbic system
Rattus norvegicus [12] = assay: Effect of in vivo DOPA accumulation in reserpine-pretreated rats at striatum region, at 5 mg/kg dosage administered sc; I = Inactive; assay type: functional, organism-based; design: dose 5 mg/kg
Rattus norvegicus [13] = assay: Effect on in vivo DOPA accumulation in nonpretreated rats at Limbic region, at 5 mg/kg dosage administered subcutaneously; I = Inactive; assay type: functional, organism-based; design: dose 5 mg/kg; conditions: Limbic system; how it was run: as §3
Rattus norvegicus [14] = assay: Effect on in vivo DOPA accumulation in nonpretreated rats at striatum region, at 5 mg/kg dosage administered subcutaneously; I = Inactive; assay type: functional, organism-based; design: dose 5 mg/kg; how it was run: as §3
Rattus norvegicus [15] = assay: In vivo locomotor activity (accumulated counts/30 min) in reserpine-pretreated rats, after subcutaneous administration of 0.32 uM/Kg; assay type: functional; how it was run: as §2
Rattus norvegicus [16] = assay: In vivo locomotor activity (accumulated counts/30 min) in reserpine-pretreated rats, after subcutaneous administration of 10 uM/Kg; assay type: functional; how it was run: as §2
Rattus norvegicus [17] = assay: In vivo locomotor activity (accumulated counts/30 min) in reserpine-pretreated rats, after subcutaneous administration of 0.31 umol/kg; assay type: functional; how it was run: as §2
Rattus norvegicus [18] = assay: In vivo locomotor activity (accumulated counts/30 min) in reserpine-pretreated rats, after subcutaneous administration of 39 uM/Kg; assay type: functional; how it was run: as §2
[19] = Rattus norvegicus, Limbic system, sc, read-out: ED50

## CCCN(CCC)[C@@H]1Cc2cccc(O)c2C[C@H]1C (stereo in doubt; (+)5) [listing 1 of 2 here]
Rattus norvegicus [1]; dose 5 mg/kg
  ED50: 25 µM/kg
Rattus norvegicus [2]
  ED50: 25 µmol/kg
Rattus norvegicus [3]
  Locomotor activity: 84
Rattus norvegicus [4]
  Locomotor activity: 55

## CCCN(CCC)[C@@H]1Cc2cccc(O)c2C[C@H]1C (stereo in doubt; (+)5) [listing 2 of 2 here]
Rattus norvegicus [5]
  ED50: inactive
Rattus norvegicus [6]
  ED50: inactive

## CN1CCc2cccc3c2[C@H]1Cc1ccc(O)c(O)c1-3 [APOMORPHINE]
Rattus norvegicus [1]; [19]
  ED50: 0.041 µmol/kg
Rattus norvegicus [7]
  Locomotor activity: 277
Rattus norvegicus [8]
  Locomotor activity: 366
Rattus norvegicus [9]
  Locomotor activity: 52
Rattus norvegicus [10]
  ED50: 0.044 µmol/kg

## CCCN(CCC)[C@@H]1Cc2cccc(O)c2C[C@@H]1C
Rattus norvegicus [1]; [19]
  ED50: 0.005 µmol/kg
Rattus norvegicus [11]
  ED50: inactive
Rattus norvegicus [12]
  ED50: inactive
Rattus norvegicus [13]
  ED50: inactive
Rattus norvegicus [14]
  ED50: inactive
Rattus norvegicus [15]
  Locomotor activity: 110
Rattus norvegicus [16]
  Locomotor activity: 12
Rattus norvegicus [3]
  Locomotor activity: 70
Rattus norvegicus [10]
  ED50: 0.005 µmol/kg

## CCCN(CCC)[C@@H]1Cc2cccc(O)c2C[C@H]1C (stereo in doubt; (-)5)
Rattus norvegicus [1]; dose 5 mg/kg
  ED50: 3.5 µM/kg
Rattus norvegicus [4]
  Locomotor activity: 53
Rattus norvegicus [10]
  ED50: 3.1 µmol/kg

## CCCN(CCC)[C@H]1CCc2c(O)cccc2C1
Rattus norvegicus [1]; [19]
  ED50: 0.004 µmol/kg
Rattus norvegicus [17]
  Locomotor activity: 155
Rattus norvegicus [10]
  ED50: 0.004 µmol/kg

## CCCN(CCC)[C@@H]1CCc2c(O)cccc2C1
Rattus norvegicus [1]; [19]
  ED50: 0.41 µmol/kg
Rattus norvegicus [18]
  Locomotor activity: 43
Rattus norvegicus [10]
  ED50: 0.65 µmol/kg

Reference: ChEMBL document CHEMBL1123775, “C3-methylated 5-hydroxy-2-(dipropylamino)tetralins: conformational and steric parameters of importance for central dopamine receptor activation” (1987)
